Test results from ChEMBL document CHEMBL1152770, “Inhibitors of hepatitis C virus polymerase: synthesis and biological characterization of unsymmetrical dialkyl-hydroxynaphthalenoyl-benzothiadiazines” (J Med Chem, 2009).
pEC50, pIC50: −log10 of the molar value.

Legend:
[1] = AUC in dog at 2.5 mg/kg, po; type: ADME, organism-based, Canis lupus familiaris; design: dose 2.5 mg/kg, route oral; details: plasma
Procedure, shortened: (§1)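 Vehicle DMSO:PEG400 (10:90, v/v). Dosing at 5 mg/kg in rat and monkey; dog 5 mg/kg or 2.5 mg/kg. Protein precipitation with acetonitrile, then LC-MS/MS in negative-ion MRM (m/z 516.2→437.0) against spiked standards with internal standard.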

[2] = Oral bioavailability in dog at 2.5 mg/kg; type: ADME, organism-based, Canis lupus familiaris; details: in vivo; procedure, shortened: as §1
[3] = Metabolic stability in rat liver microsomes assessed as intrinsic clearance; type: ADME, Microsome
[4] = Metabolic stability in dog liver microsomes assessed as intrinsic clearance; type: ADME, Canis lupus familiaris, Microsome
[5] = Metabolic stability in monkey liver microsomes assessed as intrinsic clearance; type: ADME, Macaca mulatta, Microsome; details: rhesus monkey
[6] = Metabolic stability in human liver microsomes assessed as intrinsic clearance; type: ADME, Microsome
[7] = test system: Hepatocyte; assay: Metabolic stability in rat hepatocytes assessed as intrinsic clearance; type: ADME, cell-based, Liver
[8] = Metabolic stability in dog hepatocytes assessed as intrinsic clearance; type: ADME, cell-based, Canis lupus familiaris, Liver, Hepatocyte
[9] = Metabolic stability in monkey hepatocytes assessed as intrinsic clearance; type: ADME, cell-based, Macaca mulatta, Liver, Hepatocyte; details: rhesus monkey
[10] = test system: Hepatocyte; assay: Metabolic stability in human hepatocytes assessed as intrinsic clearance; type: ADME, cell-based, Liver
[11] = Cytotoxicity against human HuH7 cells by MTT assay; type: cell-based, Huh-7; details: read-out: TD50 (the source's name)
Procedure, shortened: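 Cytotoxicity in Huh-7 replicon cultures measured by MTT colorimetric assay after the four-day incubation.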

[12] = test system: Hepatitis C virus; assay: Ratio of EC50 for HCV isolate Con1 in presence of 40% human serum to EC50 for HCV isolate Con1; type: functional, Hepacivirus hominis
Procedure, shortened: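 Genotype 1b-con1 subgenomic replicon in Huh-7 cells. Four-day incubation with inhibitor in medium with 5% FBS, with or without 40% human serum. EC50 from the fall in HCV RNA copy number by real-time PCR. Ratio is EC50 with serum over EC50 without.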

[13] = Aqueous solubility in 50 mM citrate buffer at pH 4; type: physicochemical
Procedure, shortened: (§2)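 Equilibrium solubility in PEG 400, in 50 mM citrate buffer pH 4 or in 50 mM phosphate buffer pH 7.4. Buffers brought to ionic strength 0.155 M with NaCl. Vials rotated at 25 °C for 4 days, final pH measured, then supernatant assayed by reverse-phase HPLC at 262 nm against a linear standard curve.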

[14] = Aqueous solubility in 50 mM phosphate buffer at pH 7.4; type: physicochemical; procedure, shortened: as §2
[15] = Solubility in polyethylene glycol 400 at 25 deg C; type: physicochemical; procedure, shortened: as §2
[16] = n-Octanol-phosphate buffer distribution coefficient, log D at pH 7.4; type: physicochemical
Procedure, shortened: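 Compound was dissolved in n-octanol and mixed with 50 mM phosphate buffer, isotonic with NaCl, pH 7.4. The mixture was tumbled at 25 °C, 25 rpm, for 2-3 days, then centrifuged to split the phases. Each phase was assayed by reverse-phase HPLC (UV 262 nm) against a linear standard curve. D is the octanol/buffer concentration ratio.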

[17] = Elimination half life in rat at 5 mg/kg, iv; type: ADME, organism-based; design: dose 5 mg/kg, route intravenous; details: in vivo, read-out: beta t1/2 (converted); procedure, shortened: as §1
[18] = Volume of distribution at steady state in rat at 5 mg/kg, iv; type: ADME, organism-based; design: dose 5 mg/kg, route intravenous; details: in vivo, read-out: Vdss
Procedure, shortened: (§3)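 Single intravenous dose. Heparinized plasma sampled at 0.1, 0.25, 0.5, 1, 2, 4, 6, 9, 12 and 24 h, plus 3 and 15 h in dog. Drug was isolated by acetonitrile protein precipitation and quantified by LC-MS in negative-ion MRM mode (m/z 516.2→437.0) against an internal standard. Concentrations came from unweighted linear regression of spiked standards.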

[19] = Terminal phase volume of distribution in rat at 5 mg/kg, iv; type: ADME, organism-based; design: dose 5 mg/kg, route intravenous; details: in vivo, read-out: Vbeta; procedure, shortened: as §3
[20] = AUC in rat at 5 mg/kg, iv; type: ADME, organism-based; design: dose 5 mg/kg, route intravenous; details: plasma; procedure, shortened: as §1
[21] = Plasma clearance in rat at 5 mg/kg, iv; type: ADME, organism-based; design: dose 5 mg/kg, route intravenous; procedure, shortened: as §1
[22] = Cmax in rat at 5 mg/kg, po; type: ADME, organism-based; design: dose 5 mg/kg, route oral; details: in vivo; procedure, shortened: as §1
[23] = Tmax in rat at 5 mg/kg, po; type: ADME, organism-based; design: dose 5 mg/kg, route oral; details: in vivo
Procedure, shortened: (§4)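 Single oral gavage-type dose in DMSO:PEG400 (10:90, v/v). Heparinized plasma collected at 0.25, 0.5, 1, 2, 4, 6, 9, 12 and 24 h, with extra 3 and 15 h points in dog. Acetonitrile protein precipitation was followed by LC-MS in negative-ion MRM mode with an internal standard. Tmax was read from the plasma profile.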

[24] = AUC in rat at 5 mg/kg, po; type: ADME, organism-based; design: dose 5 mg/kg, route oral; details: plasma; procedure, shortened: as §1
[25] = Oral bioavailability in rat at 5 mg/kg; type: ADME, organism-based; details: in vivo; procedure, shortened: as §1
[26] = Drug level in rat liver at 5 mg/kg, po after 6 hrs; type: ADME, organism-based; design: dose 5 mg/kg, route oral; details: read-out: Drug uptake
Procedure, shortened: (§5)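 Rats dosed orally at 5 mg/kg, four groups, sacrificed at 6 and 12 h. Plasma and liver homogenate extracted by acetonitrile protein precipitation with internal standard and quantified by LC-MS (negative-ion MRM). Liver/plasma ratio taken from the two concentrations.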

[27] = Drug level in rat liver at 5 mg/kg, po after 12 hrs; type: ADME, organism-based; design: dose 5 mg/kg, route oral; details: read-out: Drug uptake; procedure, shortened: as §5
[28] = Elimination half life in monkey at 5 mg/kg, iv; type: ADME, organism-based, Macaca mulatta; design: dose 5 mg/kg, route intravenous; details: rhesus monkey, in vivo, read-out: beta t1/2 (converted); procedure, shortened: as §1
[29] = Volume of distribution at steady state in monkey at 5 mg/kg, iv; type: ADME, organism-based, Macaca mulatta; design: dose 5 mg/kg, route intravenous; details: rhesus monkey, in vivo, read-out: Vdss; procedure, shortened: as §3
[30] = Terminal phase volume of distribution in monkey at 5 mg/kg, iv; type: ADME, organism-based, Macaca mulatta; design: dose 5 mg/kg, route intravenous; details: rhesus monkey, in vivo, read-out: Vbeta; procedure, shortened: as §3
[31] = AUC in monkey at 5 mg/kg, iv; type: ADME, organism-based, Macaca mulatta; design: dose 5 mg/kg, route intravenous; details: rhesus monkey, plasma; procedure, shortened: as §1
[32] = Plasma clearance in monkey at 5 mg/kg, iv; type: ADME, organism-based, Macaca mulatta; design: dose 5 mg/kg, route intravenous; details: rhesus monkey; procedure, shortened: as §1
[33] = Elimination half life in dog at 2.5 mg/kg, iv; type: ADME, organism-based, Canis lupus familiaris; design: dose 2.5 mg/kg, route intravenous; details: in vivo, read-out: beta t1/2 (converted); procedure, shortened: as §1
[34] = Volume of distribution at steady state in dog at 2.5 mg/kg, iv; type: ADME, organism-based, Canis lupus familiaris; design: dose 2.5 mg/kg, route intravenous; details: in vivo, read-out: Vdss; procedure, shortened: as §3
[35] = Terminal phase volume of distribution in dog at 2.5 mg/kg, iv; type: ADME, organism-based, Canis lupus familiaris; design: dose 2.5 mg/kg, route intravenous; details: in vivo, read-out: Vbeta; procedure, shortened: as §1
[36] = AUC in dog at 2.5 mg/kg, iv; type: ADME, organism-based, Canis lupus familiaris; design: dose 2.5 mg/kg, route intravenous; details: plasma; procedure, shortened: as §1
[37] = Plasma clearance in dog at 2.5 mg/kg, iv; type: ADME, organism-based, Canis lupus familiaris; design: dose 2.5 mg/kg, route intravenous; procedure, shortened: as §1
[38] = Elimination half life in monkey at 5 mg/kg, po; type: ADME, organism-based, Macaca mulatta; design: dose 5 mg/kg, route oral; details: rhesus monkey, in vivo, read-out: beta t1/2 (converted); procedure, shortened: as §1
[39] = Cmax in monkey at 5 mg/kg, po; type: ADME, organism-based, Macaca mulatta; design: dose 5 mg/kg, route oral; details: rhesus monkey, in vivo; procedure, shortened: as §1
[40] = Tmax in monkey at 5 mg/kg, po; type: ADME, organism-based, Macaca mulatta; design: dose 5 mg/kg, route oral; details: rhesus monkey, in vivo; procedure, shortened: as §4
[41] = AUC in monkey at 5 mg/kg, po; type: ADME, organism-based, Macaca mulatta; design: dose 5 mg/kg, route oral; details: rhesus monkey, plasma; procedure, shortened: as §1
[42] = Oral bioavailability in monkey at 5 mg/kg; type: ADME, organism-based, Macaca mulatta; details: rhesus monkey, in vivo; procedure, shortened: as §1
[43] = Elimination half life in dog at 2.5 mg/kg, po; type: ADME, organism-based, Canis lupus familiaris; design: dose 2.5 mg/kg, route oral; details: in vivo, read-out: beta t1/2 (converted); procedure, shortened: as §1
[44] = Cmax in dog at 2.5 mg/kg, po; type: ADME, organism-based, Canis lupus familiaris; design: dose 2.5 mg/kg, route oral; details: in vivo; procedure, shortened: as §1
[45] = Tmax in dog at 2.5 mg/kg, po; type: ADME, organism-based, Canis lupus familiaris; design: dose 2.5 mg/kg, route oral; details: in vivo; procedure, shortened: as §4
[46] = Inhibition of HCV isolate BK NS5B polymerase after 3 hrs by scintillation counting
[47] = Inhibition of HCV isolate H77 NS5B polymerase after 3 hrs by scintillation counting
[48] = test system: Hepatitis C virus; assay: Antiviral activity against HCV isolate Con1 in human Huh7 cells assessed as reduction in viral RNA after 4 days by RT-PCR; details: isolate Con1, Huh-7, 96 h
[49] = test system: Hepatitis C virus; assay: Antiviral activity against HCV isolate Con1 assessed as reduction in viral RNA after 4 days by RT-PCR in presence of 40% human serum; details: isolate Con1, 96 h
[50] = test system: Hepatitis C virus; assay: Antiviral activity against HCV 1a containing chimeric genotype 1a-H77/1b-con1 subgenom in human Huh7 cells assessed as reduction in viral RNA after 4 days by RT-PCR; details: subtype 1a, Huh-7, 96 h
[51] = test system: Nucleic Acid; assay: Ratio of drug level in rat liver after 6 hrs to EC50 for HCV isolate Con1 in presence of 40% human serum; type: tissue-based
[52] = test system: Nucleic Acid; assay: Ratio of drug level in rat liver after 12 hrs to EC50 for HCV isolate Con1 in presence of 40% human serum; type: tissue-based

Compound: CC(C)(C)CC[C@@]1(C)C(=O)C(C2=NS(=O)(=O)c3cc(NS(C)(=O)=O)ccc3N2)=C([O-])c2ccccc21.[Na+]
- AUC [1]: 121000 ng·h/mL
- bioavailability [2]: 100%
- microsomal CLint [3]: 8.7 µL/min/mg
- microsomal CLint [4]: 2.4 µL/min/mg
- microsomal CLint [5]: 14.4 µL/min/mg
- microsomal CLint [6]: 23.6 µL/min/mg
- CL [7]: 1.6 µL/min/mg
- CL [8]: 0.5 µL/min/mg
- CL [9]: 3.5 µL/min/mg
- CL [10]: 2.7 µL/min/mg
- CC50 [11]: 21700 nM
- Ratio EC50 [12]: 17
- solubility [13]: < 0.2 µg/mL
- solubility [14]: 110 µg/mL
- solubility [15]: 150000 µg/mL
- logD [16]: 2.26
- half-life [17]: 4.5 h
- Vd [18]: 2.22 L/kg
- Vd [19]: 2.39 L/kg
- AUC [20]: 14900 ng·h/mL
- clearance [21]: 5.67 mL/min/kg
- Cmax [22]: 890 ng/mL
- Tmax [23]: 9 h
- AUC [24]: 11500 ng·h/mL
- bioavailability [25]: 77.3%
- concentration at 6 h [26]: 21800 ng/g
- concentration at 12 h [27]: 4190 ng/g
- half-life [28]: 2.1 h
- Vd [29]: 0.77 L/kg
- Vd [30]: 1.77 L/kg
- AUC [31]: 10200 ng·h/mL
- clearance [32]: 9.33 mL/min/kg
- half-life [33]: 12.3 h
- Vd [34]: 0.38 L/kg
- Vd [35]: 0.46 L/kg
- AUC [36]: 116000 ng·h/mL
- clearance [37]: 0.333 mL/min/kg
- half-life [38]: 2 h
- Cmax [39]: 480 ng/mL
- Tmax [40]: 2.7 h
- AUC [41]: 1900 ng·h/mL
- bioavailability [42]: 19%
- half-life [43]: 14.8 h
- Cmax [44]: 5700 ng/mL
- Tmax [45]: 2.2 h
- pIC50 [46]: 9.22
- pIC50 [47]: 9.15
- pEC50 [48]: 8.70
- pEC50 [49]: 7.55
- pEC50 [50]: 8.40

Compound: CC(C)CC[C@]1(C)C(=O)C(C2=NS(=O)(=O)c3cc(NS(C)(=O)=O)ccc3N2)=C(O)c2ccccc21
- pIC50 [46]: 5.64
- pIC50 [47]: 6.20

Compound: CC(C)(C)CC[C@@]1(C)C(=O)C(C2=NS(=O)(=O)c3cc(NS(C)(=O)=O)ccc3N2)=C(O)c2ccccc21
- Ratio [51]: 1400
- Ratio [52]: 270
